IDH1 mut inh = inhibitors of IDH1 R132H reductase, primary screen, biochemical, plate reader, single point; diaphorase/resazurin fluorescence, 60 min; inhibition, % at 10 µM; actives 0.18% (n = 70,000); in the data active = inhibition above about 34%;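 also: 0% = DMSO and 100% = no enzyme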
Target sequence (O75874 whole entry R132H): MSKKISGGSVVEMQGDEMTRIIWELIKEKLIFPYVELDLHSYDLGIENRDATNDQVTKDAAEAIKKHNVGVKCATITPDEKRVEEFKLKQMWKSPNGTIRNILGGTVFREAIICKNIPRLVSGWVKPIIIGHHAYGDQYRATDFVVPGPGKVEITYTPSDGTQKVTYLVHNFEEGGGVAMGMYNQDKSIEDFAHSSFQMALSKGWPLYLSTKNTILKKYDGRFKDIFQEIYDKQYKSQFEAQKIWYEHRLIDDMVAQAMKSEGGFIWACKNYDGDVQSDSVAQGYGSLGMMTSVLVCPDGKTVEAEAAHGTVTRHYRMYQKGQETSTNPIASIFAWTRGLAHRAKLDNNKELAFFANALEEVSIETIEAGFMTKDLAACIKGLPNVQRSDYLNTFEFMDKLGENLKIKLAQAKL
T cruzi growth = T. cruzi intracellular proliferation inhibitors, primary screen, cell-based, beta-gal Tulahuen parasites, NIH3T3 host, luminescence; T. cruzi beta-gal in NIH3T3, GalScreen luminescence, 90 h; actives 5.9% (n = 77,000); inhibition, % at 8.34 µM;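 active = mean inhibition above about 93%, with at least 55% of replicates each passing it, limit read from the data, passing the limit was not always enough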
KDM4C inh = inhibitors of GASC-1 (KDM4C) histone demethylase, primary screen, biochemical, single concentration HTS; Lysine-specific demethylase 4C (Homo sapiens), Q9H3R0; inhibition, % at 12.5 µM; GST-KDM4C 2-372, H3K9me3 peptide, LANCE TR-FRET; actives 0.15% (n = 96,000);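 active = mean replicate inhibition above about 25%, with at least 55% of replicates also reaching it, limit read from the data, passing the limit was not always enough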
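Material: GST-tagged GASC-1 (JMJD2C) catalytic fragment, aa 2-372 / Quantity: enzyme final amount 10 nM / Medium: HEPES buffer, pH 7.5, plus ascorbate / Doses: one test concentration per compound / Incubation: 30 min reaction, 60 min detection, RT / Measured by: LANCE TR-FRET / Read-out: inhibition from TR-FRET ratio decrease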
Pf Dd2 growth = P. falciparum Dd2 growth inhibitors, primary screen, SYBR Green fluorescence, single dose replicates; actives 2.3% (n = 94,000); 72 h; active compounds read low; activity change, % at 10 µM; in the data active = activity change below about -80%
* = called active by the depositor; · = no result shown; ! = a repeat was not active. Only some compounds are listed: those with a hit (about 5.8% of all), similar ones and a draw of the others.

SMILES | IDH1 mut inh | T cruzi growth | KDM4C inh | Pf Dd2 growth
COc1ccc(S(=O)(=O)N(C)C[C@H]2OCCCC[C@H](C)Oc3ccc(NS(=O)(=O)c4ccc(C)cc4)cc3C(=O)N([C@@H](C)CO)C[C@H]2C)cc1 | 3 | 82 | -4 | -82*
O=C(CCCC(=O)Nc1ccc2ccccc2c1)Nc1ccc2ccccc2c1 | 0 | · | · | ·
Cc1ccc(S(=O)(=O)N(C)C[C@@H]2Oc3ccc(NS(=O)(=O)c4ccc(Cl)cc4)cc3CC(=O)N([C@@H](C)CO)C[C@@H]2C)cc1 | 0 | 42 | 0 | -81*
CC(C)C#Cc1ccc([C@@H]2[C@H](CO)N3CCCCN(C(=O)c4ccc5c(c4)OCO5)C[C@@H]23)cc1 | · | 35 | 0 | -83*
C[C@H](CO)N1C[C@H](C)[C@@H](CN(C)Cc2ccc(C(F)(F)F)cc2)Oc2c(NC(=O)CCCCCC(=O)Nc3ccccc3N)cccc2C1=O | · | · | -3 | -89*
O=C(CSc1nnc(-c2ccccc2)n1-c1ccccc1)Nc1ccccc1C(F)(F)F | 3 | · | · | ·
C[C@@H]1CN([C@@H](C)CO)C(=O)c2cc(NC(=O)Nc3cccc4ccccc34)ccc2O[C@@H](C)CCCCO[C@@H]1CN(C)CC1CCCCC1 | 1 | 121 | -1 | -88*
C[C@@H]1CCCCO[C@H](CN(C)C(=O)CCC(F)(F)F)[C@H](C)CN([C@H](C)CO)C(=O)c2cc(N(C)C)ccc2O1 | -1 | 38 | 0 | ·
COc1cc(NC(=O)C(C)Oc2cccc(Cl)c2)c(C(=O)O)cc1OC (stereo unspecified) | -1 | · | · | ·
C[C@@H]1CN([C@H](C)CO)C(=O)c2cc(NC(=O)c3ccccc3)ccc2O[C@@H](C)CCCCO[C@@H]1CN(C)S(=O)(=O)c1ccc(Cl)cc1 | 1 | 94 | 0 | -82*
COc1ccc(NC(=O)Nc2ccc3c(c2)C(=O)N([C@H](C)CO)C[C@@H](C)[C@@H](CN(C)S(=O)(=O)c2cccs2)OCCCC[C@@H](C)O3)cc1 | -2 | · | -3 | -44
CCCC#Cc1ccc([C@@H]2[C@@H](CO)N3CCCCN(S(=O)(=O)Cc4ccccc4)C[C@H]23)cc1 | · | 94 | 0 | -19
Cn1c(SCC(=O)c2ccc(Cl)cc2)nnc1-c1ccccc1O | 0 | · | · | ·
COc1ccc2c3c(n(C)c2c1)[C@@H](CO)N(C(=O)Nc1ccc(F)cc1)CC31CN(Cc2ccccc2F)C1 | · | · | -1 | -88*
C[C@@H]1CCCCO[C@H](CN(C)C(=O)Nc2cccc3ccccc23)[C@H](C)CN([C@@H](C)CO)C(=O)c2cc(NC(=O)C3CCCCC3)ccc2O1 | · | 78 | -8 | -73
CC(=O)Nc1ccc(C(=O)CSc2nc3ccccc3n2C)cc1 | 0 | · | · | ·
CCC(=O)N1CC2(C1)CN(S(=O)(=O)c1ccccc1)[C@@H](CO)c1[nH]c3cc(OC)ccc3c12 | · | · | -1 | -93*
C[C@H](CO)N1C[C@H](C)[C@H](CN(C)S(=O)(=O)c2ccc(C(F)(F)F)cc2)OCc2ccccc2-c2c(n(C)c3ccccc23)C1=O | · | · | 0 | -94*
C[C@@H]1CCCCO[C@@H](CN(C)Cc2ccc(C(F)(F)F)cc2)[C@@H](C)CN([C@@H](C)CO)C(=O)c2cc(NS(=O)(=O)c3cccs3)ccc2O1 | -5 | 93 | -2 | -32
COc1cccc(S(=O)(=O)N[C@@H]2CC[C@@H](CCn3cc(-c4ccccc4OC)nn3)O[C@H]2CO)c1 | -1 | -1 | 1 | -48
Cc1ccc(N(CC(N)=O)S(=O)(=O)c2ccccc2)cc1 | 0 | · | · | ·
Nc1ncnc2c1[nH]c(=S)n2CCOc1cccc2ccccc12 | 1 | · | · | ·
COc1ccc2c3c(n(C)c2c1)[C@@H](CO)N(CC1CCOCC1)CC31CCN(C(=O)Nc2ccccc2)CC1 | · | · | 0 | -83*
COCc1cn(CC[C@H]2CC[C@@H](NC(=O)CCN3CCCCC3)[C@H](CO)O2)nn1 | 0 | -55 | 3 | 17
O=C(CCCCCCC(=O)NN=C1CCCC1)NO | 0 | · | · | ·
N#Cc1cccc(-c2ccc(C3[C@H]4CNC[C@@H]3N4S(=O)(=O)c3ccc(F)cc3)cc2)c1 (stereo partly specified) | · | · | 35*! | -12
COc1ccc(CN2CC3(CN(C(=O)Cc4ccccc4)C3)c3c([nH]c4cc(OC)ccc34)[C@@H]2CO)cc1 | · | · | -1 | -86*
C[C@H](CO)N1C[C@H](C)[C@@H](CN(C)Cc2ccccc2)Oc2cc(/C=C/c3ccccc3)ccc2S1(=O)=O | 0 | 70 | 3 | -56
COc1ccc(-c2ccc3c(c2)O[C@@H](CN(C)C(=O)Nc2ccccc2F)[C@H](C)CN([C@@H](C)CO)S3(=O)=O)cc1 | 1 | 73 | -1 | -77

Source: PubChem BioAssay (Broad Institute)
